The values that follow come from ChEMBL document CHEMBL1129660, “Studies on 6-aminoquinolones: synthesis and antibacterial evaluation of 6-amino-8-methylquinolones” (J Med Chem, 1996).

≈ marks a conversion by molar mass, not a printed value.

Holding throughout (type): functional
In test [1] the test system is Escherichia coli. The test is described as follows: Antibacterial activity tested against Escherichia coli ATCC 8739. Put shortly:
(§1)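 MICs (µg/mL) determined by conventional agar dilution against a panel of eight Gram-negative and five Gram-positive reference strains.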

Test [2] relates to Escherichia coli. Description: Antibacterial activity tested against Escherichia coli ISF 432. Put shortly: as §1
The subject of another test is Enterobacter cloacae. The test is described as follows: Antibacterial activity tested against Enterobacter cloacae OMNFI 174.
Another test has as its system Bacteria. The test is described as follows: Geometric mean of antibacterial activity (Gram +ve bacteria) of the compound. Summed up:
(§2)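 Geometric means calculated from agar-dilution MICs (µg/mL), taken separately across the five Gram-positive and the eight Gram-negative panel strains.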

Test [3] in a line: Geometric mean of antibacterial activity (Gram -ve bacteria) of the compound. Put shortly:
as §2

A further test deals with Klebsiella pneumoniae. Description: Antibacterial activity tested against Klebsiella pneumoniae (Klebsiella pneumoniae) ATCC 10031. Summed up: as §1
The subject of a further test is Proteus vulgaris. The test is described as follows: Antibacterial activity tested against Proteus vulgaris CNUR 5. Put shortly:
as §1

For another test, the system named is Providencia stuartii. The test is described as follows: Antibacterial activity tested against Providencia stuartii CNUR 5. Summed up:
as §1

Another test has as its system Pseudomonas aeruginosa. The test is described as follows: Antibacterial activity tested against P. ae (Pseudomonas aeruginosa) ATCC 9027. Put shortly:
as §1

Another test has as its system Shigella. The test is described as follows: Antibacterial activity tested against Shigella enteritidis. Summed up: as §1
Test [4] deals with Staphylococcus aureus. The test is described as follows: Antibacterial activity against Staphylococcus aureus ATCC 6538. Put shortly: as §1
Test [5] has as its system Staphylococcus aureus. The test is described as follows: Antibacterial activity against Staphylococcus aureus MPR 5. Summed up: as §1
A further test has as its system Enterococcus faecalis. The test is described as follows: Antibacterial activity tested against Streptococcus faecalis LEP Br. Put shortly:
as §1

Test [6] has as its system Staphylococcus epidermidis. Description: Antibacterial activity tested against Staphylococcus epidermidis CPHL A2. Summed up: as §1
Test [7] relates to Staphylococcus epidermidis. Description: Antibacterial activity tested against Staphylococcus epidermidis HCF Berset C. Put shortly: as §1

As to `Cc1c(N2CCCCC2)c([N+](=O)[O-])cc2c(=O)c(C(=O)O)cn(C3CC3)c12`, the minimal inhibitory concentration (MIC) – broadly, the lowest concentration found to suppress growth – with Escherichia coli [1] is 32 µg/mL (≈ 86.2 µM); against Escherichia coli [2], 4 µg/mL (≈ 10.8 µM); with Enterobacter cloacae, 64 µg/mL (≈ 172 µM); with Klebsiella pneumoniae it was 64 µg/mL (≈ 172 µM); against Proteus vulgaris, 64 µg/mL (≈ 172 µM); in the test on Providencia stuartii it was 64 µg/mL (≈ 172 µM). For the same compound, the minimal inhibitory concentration (MIC) in the test with Pseudomonas aeruginosa came out at 64 µg/mL (≈ 172 µM); in the test with Shigella it was 64 µg/mL (≈ 172 µM); in the test with Staphylococcus aureus [4], 32 µg/mL (≈ 86.2 µM); with Staphylococcus aureus [5], 1 µg/mL (≈ 2.69 µM); in the test with Enterococcus faecalis, 32 µg/mL (≈ 86.2 µM); in test [6] it was 8 µg/mL (≈ 21.5 µM). The minimum inhibitory concentration (MIC) in [7] is 8 µg/mL (≈ 21.5 µM). Moreover, the Geometric mean stood at 9.189 with Bacteria and 41.5 in test [3].
Turning to `Cc1c(N2CC(C)CC(C)C2)c(N)cc2c(=O)c(C(=O)O)cn(C3CC3)c12` (stereo not given), the minimal inhibitory concentration (MIC) was 0.125 µg/mL (≈ 0.338 µM) in the test with Escherichia coli [1]; 0.03 µg/mL (≈ 0.0812 µM) against Escherichia coli [2]; 2 µg/mL (≈ 5.41 µM) against Enterobacter cloacae; 0.06 µg/mL (≈ 0.162 µM) with Klebsiella pneumoniae; 16 µg/mL (≈ 43.3 µM) against Proteus vulgaris; 0.5 µg/mL (≈ 1.35 µM) in the test on Providencia stuartii. Moreover, the MIC against Pseudomonas aeruginosa stood at 4 µg/mL (≈ 10.8 µM); against Shigella it was 2 µg/mL (≈ 5.41 µM); in the test on Staphylococcus aureus [4], 0.03 µg/mL (≈ 0.0812 µM); in the test on Staphylococcus aureus [5], 0.03 µg/mL (≈ 0.0812 µM); against Enterococcus faecalis, 1 µg/mL (≈ 2.71 µM); in [6] it was 0.06 µg/mL (≈ 0.162 µM). In test [7], this compound showed a minimal inhibitory concentration (MIC) of 0.06 µg/mL (≈ 0.162 µM). For the same compound, the Geometric mean worked out at 0.079 in the test on Bacteria and 0.641 in [3].
Regarding `Cc1c(N2CCC2)c(N)cc2c(=O)c(C(=O)O)cn(C3CC3)c12`, the MIC in the test on Escherichia coli [1] was 16 µg/mL (≈ 51.1 µM); against Escherichia coli [2] it was 0.25 µg/mL (≈ 0.798 µM); against Enterobacter cloacae, 16 µg/mL (≈ 51.1 µM); against Klebsiella pneumoniae, 0.25 µg/mL (≈ 0.798 µM); against Proteus vulgaris it was > 128 µg/mL; in the test on Providencia stuartii, 64 µg/mL (≈ 204 µM). Besides, the MIC in the test with Pseudomonas aeruginosa was > 128 µg/mL; against Shigella, 16 µg/mL (≈ 51.1 µM); against Staphylococcus aureus [4], 8 µg/mL (≈ 25.5 µM); in the test on Staphylococcus aureus [5] it was 8 µg/mL (≈ 25.5 µM); in the test on Enterococcus faecalis it was > 128 µg/mL; in test [6], 16 µg/mL (≈ 51.1 µM). The compound further displayed an MIC in test [7] of 16 µg/mL (≈ 51.1 µM). Besides, the Geometric mean with Bacteria turned out to be 18.379; in [3], 11.313.
For `Cc1c(N2CCC(C)CC2)c([N+](=O)[O-])cc2c(=O)c(C(=O)O)cn(C3CC3)c12`, the minimum inhibitory concentration (MIC) in the test with Escherichia coli [1] came to 32 µg/mL (≈ 83 µM); in the test on Escherichia coli [2], 2 µg/mL (≈ 5.19 µM); in the test on Enterobacter cloacae it was 64 µg/mL (≈ 166 µM); with Klebsiella pneumoniae, 64 µg/mL (≈ 166 µM); in the test on Proteus vulgaris, 64 µg/mL (≈ 166 µM); against Providencia stuartii it was 64 µg/mL (≈ 166 µM). The minimum inhibitory concentration (MIC) is 64 µg/mL (≈ 166 µM) in the test with Pseudomonas aeruginosa; 64 µg/mL (≈ 166 µM) in the test on Shigella; 32 µg/mL (≈ 83 µM) against Staphylococcus aureus [4]; 2 µg/mL (≈ 5.19 µM) against Staphylococcus aureus [5]; 32 µg/mL (≈ 83 µM) against Enterococcus faecalis; 4 µg/mL (≈ 10.4 µM) in test [6]. Moreover, the MIC in [7] was found to be 4 µg/mL (≈ 10.4 µM). Besides, the Geometric mean amounted to 8 with Bacteria and 38.054 in test [3].
Regarding `CN1CCN(c2nc3c(cc2N)c(=O)c(C(=O)O)cn3C2CC2)CC1`, the minimal inhibitory concentration (MIC) was found to be 0.125 µg/mL (≈ 0.364 µM) with Escherichia coli [1]; 0.06 µg/mL (≈ 0.175 µM) in the test with Escherichia coli [2]; 0.125 µg/mL (≈ 0.364 µM) against Enterobacter cloacae; 0.03 µg/mL (≈ 0.0874 µM) in the test with Klebsiella pneumoniae; 64 µg/mL (≈ 186 µM) with Proteus vulgaris; 2 µg/mL (≈ 5.82 µM) with Providencia stuartii. Moreover, the MIC with Pseudomonas aeruginosa is 2 µg/mL (≈ 5.82 µM); against Shigella it was 0.125 µg/mL (≈ 0.364 µM); against Staphylococcus aureus [4], 4 µg/mL (≈ 11.6 µM); with Staphylococcus aureus [5], 4 µg/mL (≈ 11.6 µM); with Enterococcus faecalis, 32 µg/mL (≈ 93.2 µM); in [6], 4 µg/mL (≈ 11.6 µM). The MIC in test [7] worked out at 4 µg/mL (≈ 11.6 µM). In addition, the Geometric mean in the test on Bacteria came out at 6.063; in test [3], 0.416.
Take `Nc1cc2c(=O)c(C(=O)O)cn(C3CC3)c2cc1N1CCNCC1`: the minimal inhibitory concentration (MIC) with Escherichia coli [1] came to 0.25 µg/mL (≈ 0.761 µM); against Escherichia coli [2] it was 0.03 µg/mL (≈ 0.0914 µM); against Enterobacter cloacae, 0.25 µg/mL (≈ 0.761 µM); in the test with Klebsiella pneumoniae, 0.25 µg/mL (≈ 0.761 µM); in the test with Proteus vulgaris it was 32 µg/mL (≈ 97.5 µM); against Providencia stuartii, 32 µg/mL (≈ 97.5 µM). Besides, the MIC is 2 µg/mL (≈ 6.09 µM) in the test on Pseudomonas aeruginosa; 0.25 µg/mL (≈ 0.761 µM) against Shigella; 64 µg/mL (≈ 195 µM) in the test on Staphylococcus aureus [4]; 64 µg/mL (≈ 195 µM) in the test on Staphylococcus aureus [5]; 128 µg/mL (≈ 390 µM) against Enterococcus faecalis; 16 µg/mL (≈ 48.7 µM) in [6]. Also, the MIC in [7] was 16 µg/mL (≈ 48.7 µM). In addition, the Geometric mean in the test on Bacteria was 42.224; in test [3] it was 0.836.
